Holding throughout (assay type): protein-complex assay
The target in experiment [1] is GABA-A receptor; anion channel. Put plainly: Binding affinity for Diazepam insensitive (DI) isoform of the benzodiazepine (Bz) binding site on GABAA receptors. A digest of the protocol: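 Adult male Sprague-Dawley rat cerebellar membranes (~100 µg; homogenised in 50 mM Tris-citrate pH 7.8, washed by repeated 20000g spins at 4 °C). Incubated 60 min at 0-4 °C, GF/B filtration, scintillation counting. Duplicate assays; Ki.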

The target of experiment [2] is GABA-A receptor; anion channel. As to the kind of experiment: Binding affinity for Diazepam sensitive (DS) isoform of the benzodiazepine (Bz) binding site on GABAA receptors.
Experiment [3] addresses GABA-A receptor; anion channel (Rattus norvegicus) (UniProt O09028+P15431+P18506+P18508+P19969+P20236+P23574+P23576+P28471+P28473+P30191+P62813+P63079+P63138+Q91ZM7+Q9ES14). As to the kind of experiment: Ratio of binding affinity against DI Bz receptor to that of DS Bz receptor.

A value given as a limit tells only on which side of the number the result lay.

In general, Ki refers to a dissociation constant, usually derived from enzyme kinetics or from competition with a known ligand. With `CC(C)(C)OC(=O)c1ncn2c1C1CCCN1C(=O)c1c(Br)cccc1-2` (centres undefined), the figures for the Ki in experiment [1] and in experiment [2] were 10 nM and 0.5 nM, respectively. Also, in experiment [3], the Ratio was found to be 20.
In the case of `COC(=O)c1ncn2c1CN(C)C(=O)c1sccc1-2`, the Ratio in experiment [3] worked out at 58.
`Cc1noc(-c2ncn3c2CN(Cc2ccccc2)C(=O)c2c(Cl)cccc2-3)n1` yielded a Ki in experiment [2] of 7.5 nM. Moreover, the Ratio in experiment [3] amounted to 101.
Regarding `CCOC(=O)c1ncn2c1C1CCN1C(=O)c1c(Cl)cccc1-2` (centres undefined), the Ki in experiment [1] is 34 nM; in experiment [2] it was 0.2 nM. The Ratio in experiment [3] turned out to be 170.
Turning to `CCOC(=O)c1ncn2c1CN(C)C(=O)c1ccc(Cl)cc1-2`, the Ki in experiment [1] was above 10000 nM; in experiment [2], above 1000 nM.
In experiment [2], `CCCOC(=O)c1nc(C)n2c1CN=C(c1ccccc1Cl)c1cc(Cl)ccc1-2` gave a Ki of 2.2 nM.
Take `CCOC(=O)c1ncn2c1CN(Cc1ccccc1)C(=O)c1cc(Cl)ccc1-2`: the Ki turned out to be 10.9 nM in experiment [1] and 13.7 nM in experiment [2]. Further, the Ratio in experiment [3] was 0.8.
Taken in the same sequence, the figures for `CCOC(=O)c1ncn2c1CN(C)C(=O)c1c(F)cccc1-2` were 102 nM, 0.8 nM and 128.
In the same order, the values of `CCc1cccc2c1C(=O)N1CCCC1c1c(C(=O)OC(C)(C)C)ncn1-2` (centres undefined) are 164 nM, 1 nM and 164.
For `CN1Cc2c(C(=O)OC(C)(C)C)ncn2-c2ccsc2C1=O`, the Ratio in experiment [3] turned out to be 13.
For the molecule `CCOC(=O)c1ncn2c1[C@H]1CCCN1C(=O)c1ccccc1-2`, the inhibition constant (Ki) is above 1000 nM in experiment [1] and above 100 nM in experiment [2].
As to `CCOC(=O)c1ncn2c1CN(Cc1ccccc1)C(=O)c1c(Cl)cccc1-2`, the values for the Ki in experiment [1] and in experiment [2] were 20.2 nM and 0.4 nM, respectively. Moreover, in experiment [3], the Ratio stood at 51.
As for `CCC(CC)OC(=O)c1ncn2c1CN(C)C(=O)c1cc(Cl)ccc1-2`, the Ratio in experiment [3] turned out to be 4.6.
For `CC(C)OC(=O)c1ncn2c1CN(C)C(=O)c1cc(Cl)ccc1-2`, in experiment [3], the Ratio turned out to be 0.8.
With `CC(C)(C)OC(=O)c1ncn2c1C1CCN1C(=O)c1cc(F)ccc1-2` (centres undefined), the Ki was found to be 16.9 nM in experiment [1] and 1.8 nM in experiment [2]. The Ratio in experiment [3] amounted to 9.
For `CN1Cc2c(C(=O)OCC(C)(C)C)ncn2-c2ccc(Cl)cc2C1=O`, the Ratio in experiment [3] is 0.67.
Same read-out and setting: as for `CN1Cc2c(C(=O)OC(C)(C)C)ncn2-c2ccccc2C1=O`, the figure is 19.2.
As for `CCOC(=O)c1ncn2c1CN(C)C(=O)c1c(Cl)cccc1-2` [SARMAZENIL], the figures for the Ki in experiment [1] and in experiment [2] were 20 nM and 0.2 nM, respectively. Also, in experiment [3], the Ratio worked out at 100.
Taken in the same sequence, the figures for `CC(C)(C)OC(=O)c1ncn2c1C1CCCN1C(=O)c1c-2ccc(F)c1Cl` (centres undefined) were 23.6 nM, 1 nM and 24.
In the same order, the values of `O=C(OCC1CC1)c1ncn2c1C1CCCN1C(=O)c1cc(Cl)ccc1-2` (centres undefined) are 81 nM, 378 nM and 0.22.
For `Cc1nnc(-c2ncn3c2CN(Cc2ccccc2)C(=O)c2ccccc2-3)o1`, the inhibitory constant (Ki) in experiment [1] was above 10000 nM; in experiment [2] it was 1210 nM.
Regarding `CN1Cc2c(C(=O)OCC3CC3)ncn2-c2ccc(Cl)cc2C1=O`, in experiment [3], the Ratio was 4.1.
With `Cc1noc(-c2ncn3c2CN(Cc2ccccc2)C(=O)c2ccccc2-3)n1`, the Ki in experiment [1] is above 10000 nM; in experiment [2], 907 nM.
`CC(C)(C)OC(=O)c1ncn2c1C1CCCN1C(=O)c1cc(Cl)ccc1-2` (centres undefined): the Ki in experiment [1] turned out to be 26.8 nM; in experiment [2], 65.2 nM. The Ratio in experiment [3] is 0.4.
In the same order, the values of `O=C(OCC1CC1)c1ncn2c1C1CCN1C(=O)c1c(Cl)cccc1-2` (centres undefined) are 55 nM, 0.1 nM and 554.
Taken in the same sequence, the figures for `CCCOC(=O)c1ncn2c1CN=C(c1ccccc1Cl)c1cc(Cl)ccc1-2` were 1020 nM, 1.9 nM and 539.
Regarding `CN1Cc2c(C(=O)OC(C)(C)C)ncn2-c2ccc(Cl)cc2C1=O`, the Ratio in experiment [3] worked out at 0.4.
Regarding `Cc1nnc2n1-c1ccc(Cl)cc1C(c1ccccc1Cl)=NC2` [TRIAZOLAM], the Ki in experiment [1] came to 2090 nM; in experiment [2], 0.8 nM. The Ratio in experiment [3] turned out to be 2610.
Taken in the same sequence, the figures for `CCOC(=O)c1ncn2c1C1CCCN1C(=O)c1c(Cl)cccc1-2` (centres undefined) were 68.8 nM, 0.2 nM and 344.
As to `CCCOC(=O)c1ncn2c1CN(C)C(=O)c1cc(Cl)ccc1-2`, the Ratio in experiment [3] stood at 1.3.
Regarding `CCOC(=O)c1ncn2c1CN(Cc1ccccc1)C(=O)c1ccccc1-2`, the Ki came to 112 nM in experiment [1] and 1.5 nM in experiment [2]. The Ratio in experiment [3] was 75.
`CCOC(=O)c1ncn2c1[C@@H]1CCCN1C(=O)c1ccccc1-2`: the Ratio in experiment [3] is 50.
With `CCOC(=O)c1ncn2c1C1CCCN1C(=O)c1cc(Cl)ccc1-2` (centres undefined), the Ratio in experiment [3] was 0.7.
As for `COC(=O)c1ncn2c1CN(C)C(=O)c1cc(F)ccc1-2` [FLUMAZENIL METHYLESTER], the Ki turned out to be 239 nM in experiment [1] and 3.1 nM in experiment [2]. For the same molecule, the Ratio in experiment [3] worked out at 77.
In the case of `O=C(OC1CCCCC1)c1ncn2c1C1CCCN1C(=O)c1cc(Cl)ccc1-2` (centres undefined), the Ki came out at 165 nM in experiment [1] and 391 nM in experiment [2]. Moreover, the Ratio in experiment [3] stood at 0.42.
In the same order, the values of `Cc1noc(-c2ncn3c2CN(Cc2ccccc2)C(=O)c2cc(Cl)ccc2-3)n1` are 115 nM, 88.4 nM and 1.3.
In the same order, the values of `C=CCN1Cc2c(C(=O)OCC)ncn2-c2ccccc2C1=O` are 1130 nM, 39.2 nM and 29.
As to `CCOC(=O)c1ncn2c1CN(C)C(=O)c1ccccc1-2`, in experiment [3], the Ratio stood at 165.
In the case of `COc1cccc2c1C(=O)N1CCCC1c1c(C(=O)OC(C)(C)C)ncn1-2` (centres undefined), the inhibition constant (Ki) in experiment [1] turned out to be 259 nM; in experiment [2], 5.1 nM. Moreover, in experiment [3], the Ratio was 51.
With `CCOC(=O)c1ncn2c1CN(C)C(=O)c1cccc(Cl)c1-2`, the Ki in experiment [1] was above 10000 nM; in experiment [2], above 1000 nM.
For `CCCOC(=O)c1ncn2c1CN(C)C(=O)c1sccc1-2`, the Ratio in experiment [3] amounted to 27.
`CN1Cc2c(C(=O)OCCC(C)(C)C)ncn2-c2ccc(Cl)cc2C1=O` yielded a Ki in experiment [1] above 1000 nM.
`CC(C)(C)OC(=O)c1ncn2c1C1CCN1C(=O)c1c(Cl)cccc1-2` (centres undefined) had a Ki in experiment [2] of 1.1 nM. Moreover, the Ratio in experiment [3] was 14.
For the molecule `COC(=O)c1ncn2c1CN(C)C(=O)c1ccccc1-2`, the affinity in experiment [1], expressed as Ki, was 1410 nM. In experiment [3], the Ratio is 224.

The record behind these values is ChEMBL document CHEMBL1127024, “Synthetic and computer-assisted analysis of the structural requirements for selective, high-affinity ligand binding to diazepam-insensitive benzodiazepine receptors” (J Med Chem, 1993).
